From ChEMBL document CHEMBL4033652, “Design, synthesis, and pharmacological evaluation of 4-azolyl-benzamide derivatives as novel GPR52 agonists” (Bioorg Med Chem, 2017)

What was measured:
[1] = target: T1, G-protein coupled receptor 52 (Homo sapiens, UniProt Q9Y2T5); assay: Agonist activity at human GPR52 expressed in CHO cells assessed as increase in cAMP level after 30 mins by AlphaScreen assay; assay type: functional, cell-based
Procedure, shortened: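 CHO cells stably expressing human GPR52 (10,000/well) exposed to compound at various concentrations, 30 min, 37°C, in HBSS with 5 mM HEPES pH 7.6, 0.5% BSA, 100 µM IBMX and 100 µM Ro20-1724. AlphaScreen acceptor/donor beads added overnight at room temperature. Response expressed relative to a reference benzofuran agonist (100%). EC50 from mean curves, n = 2–4, 95% CI.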

[2] = target: T1, G-protein coupled receptor 52; assay: Agonist activity at human GPR52 expressed in CHO cells assessed as increase in cAMP level at 1 uM after 30 mins by AlphaScreen assay relative to (N-(2-hydroxyethyl)-3-(2-(3-(trifluoromethyl)benzyl)-1-benzofuran-4-yl)benzamide); assay type: functional, cell-based
Procedure, shortened: (§1)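 CHO cells stably expressing human GPR52, 10,000 cells per well, exposed to compound 30 min at 37°C in HBSS with 5 mM HEPES pH 7.6, 0.5% BSA, 100 µM IBMX and 100 µM Ro20-1724. cAMP measured by AlphaScreen with acceptor and biotinylated donor beads after overnight room-temperature incubation. Emax set relative to the reference benzofuran benzamide (100%). EC50 taken from mean curves, n = 2–4, with 95% CI.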

[3] = target: T1, G-protein coupled receptor 52; assay: Agonist activity at human GPR52 expressed in CHO cells assessed as increase in cAMP level after 30 mins by AlphaScreen assay relative to (N-(2-hydroxyethyl)-3-(2-(3-(trifluoromethyl)benzyl)-1-benzofuran-4-yl)benzamide); assay type: functional, cell-based; procedure, shortened: as §1
[4] = Oral bioavailability in Sprague-Dawley rat at 1 mg/kg administered as cassette dose by LC-MS/MS analysis; assay type: ADME, organism-based; settings: in vivo
Procedure, shortened: (§2)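 Cassette dosing in non-fasted male SD rats (n = 3): i.v. 0.1 mg/kg or p.o. 1 mg/kg. Plasma prepared from blood, deproteinized, centrifuged, supernatant measured by LC/MS/MS. AUC taken over 0–8 h.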

[5] = AUC (0 to 8 hrs) in Sprague-Dawley rat at 1 mg/kg, po administered as cassette dose by LC-MS/MS analysis; assay type: ADME, organism-based; set-up: time < 8 hr, dose 1 mg/kg, route oral; settings: in vivo; procedure, shortened: as §2
[6] = Total clearance in Sprague-Dawley rat at 0.1 mg/kg, iv or 1 mg/kg, po administered as cassette dose by LC/MS/MS analysis; assay type: ADME, organism-based; settings: in vivo; procedure, shortened: as §2

T1 sequence (Q9Y2T5 whole entry): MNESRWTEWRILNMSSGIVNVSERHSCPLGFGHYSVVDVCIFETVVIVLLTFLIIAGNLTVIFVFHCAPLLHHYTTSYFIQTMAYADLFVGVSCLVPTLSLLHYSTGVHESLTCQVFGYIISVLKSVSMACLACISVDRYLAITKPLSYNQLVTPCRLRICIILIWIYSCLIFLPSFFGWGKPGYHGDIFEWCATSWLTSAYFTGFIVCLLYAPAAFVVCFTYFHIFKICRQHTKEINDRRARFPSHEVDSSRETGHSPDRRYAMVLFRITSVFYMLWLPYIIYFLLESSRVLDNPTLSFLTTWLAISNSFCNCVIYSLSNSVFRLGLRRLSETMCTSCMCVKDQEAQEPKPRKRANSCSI

SMILES | EC50 [1] | Emax [2] | Emax [3] | bioavailability [4] | AUC(0-t) at 8 h [5] | clearance [6]
Cc1nc(Cc2cccc(C(F)(F)F)c2)sc1-c1ccc(C(N)=O)nc1 [TP-024n] | > 1000 nM | 11% |  |  |  | 
Cc1cc(-n2cc(Cc3cc(F)cc(C(F)(F)F)c3)nc2C)ccc1C(N)=O | 59 nM |  | 107% | 28.4% | 268 ng·h/mL | 18.8 mL/min/kg
Cc1cc(-c2sc(Cc3cc(F)cc(Cl)c3)nc2C)ccc1C(N)=O | 25 nM |  | 88% |  |  | 
Cc1nc(Cc2cccc(C(F)(F)F)c2)sc1-c1ccc(C(N)=O)cc1 | 220 nM |  | 93% |  |  | 
Cc1nc(Cc2cccc(C(F)(F)F)c2)sc1-c1ccc(C(N)=O)c(C(F)(F)F)c1 | 110 nM |  | 92% |  |  | 
COc1cc(-c2sc(Cc3cccc(C(F)(F)F)c3)nc2C)ccc1C(N)=O | 170 nM |  | 88% |  |  | 
Cc1nc(Cc2cccc(C(F)(F)F)c2)sc1-c1ccc(C(N)=O)cn1 | 400 nM |  | 70% |  |  | 
CCc1cc(-c2sc(Cc3cccc(C(F)(F)F)c3)nc2C)ccc1C(N)=O | 83 nM |  | 84% |  |  | 
Cc1nc(Cc2cccc(C(F)(F)F)c2)sc1-c1ccc(C(N)=O)c(C(C)C)c1 | 370 nM |  | 63% |  |  | 
Cc1cc(-c2sc(Cc3cccc(F)c3)nc2C)ccc1C(N)=O | 260 nM |  | 75% |  |  | 
